Laboratory results published in ChEMBL document CHEMBL1152965, “Synthesis and in vitro antiplasmodial evaluation of 4-anilino-2-trichloromethylquinazolines” (Bioorg Med Chem, 2009).

What was measured:
K562 = test: Cytotoxicity against human K562 cells after 72 hrs by flow cytometry; assay type: cell-based; conditions: K562, 72 h
Summary of the method: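 Chemosensitive K562 subline, late log phase, in phenol-red-free RPMI with 10% serum. Compound range added in duplicate (DMSO <0.5%). After 72 h at 37 °C, 6% CO₂, cells stained with propidium iodide and live cells in a 100 µL sample counted by flow cytometry. IC50 from non-linear regression of dose-response curves, mean of three independent experiments.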

[1] = Selectivity index, ratio IC50 for human HepG2 cells to IC50 for chloroquine, pyrimethamine and proguanil-resistant Plasmodium falciparum W2; assay type: functional
Summary of the method: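 SI = HepG2 IC50 / W2 IC50. MTT 2 h, formazan dissolved in DMSO, absorbance 570 nm (ref 630 nm). Viability as % of untreated control, IC50 from dose-response curve.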

Plasmodium falciparum = test: Antimalarial activity as reduced parasitaemia after 48 hrs against chloroquine, pyrimethamine and proguanil-resistant Plasmodium falciparum W2 infected in type A+ human erythrocytes by flow cytometry; assay type: functional, organism-based; conditions: W2, 48 h
HepG2 = test: Cytotoxicity against human HepG2 cells after 72 hrs by MTT assay; assay type: cell-based; conditions: HepG2, 72 h
Summary of the method: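 HepG2 cells plated in RPMI with 10% FBS and grown 24 h, then exposed to a range of compound concentrations for 72 h at 37 °C, 6% CO₂. MTT (5 mg/mL stock) added for 2 h, formazan dissolved in DMSO and read at 570 nm against 630 nm. Viability expressed as percent of untreated control. CC50 taken from the dose-response curve.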

[2] = Selectivity index, ratio of IC50 for human K562 cells to IC50 for chloroquine, pyrimethamine and proguanil-resistant Plasmodium falciparum W2; assay type: toxicity, cell-based; conditions: K562 cells (cytotoxicity) versus Plasmodium falciparum W2, read-out: Ratio IC50
Summary of the method: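 SI = K562 IC50 / W2 IC50. Live cells counted by flow cytometry after propidium iodide stain. IC50 by non-linear regression, mean of three independent experiments.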

Leishmania donovani = test: Antileishmanial activity against Leishmania donovani HOM/IN/01/2001 promastigotes after 72 hrs by flow cytometry; assay type: functional, organism-based; conditions: HOM/IN/01/2001, 72 h
Summary of the method: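 GFP-transfected promastigotes, log phase, in M199 with 10% FCS and 500 µg/mL G418, seeded at 10⁵ parasites/mL. Compounds in DMSO (final <0.5% v/v) added in duplicate over a concentration range. Incubated 72 h at 27 °C.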

Toxoplasma gondii = test: Antitoxoplasmic activity against Toxoplasma gondii tachyzoites infected in HFF assessed as beta-galactosidase activity after 96 hrs by colorimetric microtiter assay; assay type: functional, organism-based
Summary of the method: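 Tachyzoites of the PRU-β-Gal strain. 10⁴ HFF cells per well grown to confluence in phenol-red-free RPMI with 10% FCS. Monolayers infected with 2.10³ parasites per well for 3 h, then compounds in DMSO (final <0.5%) added in triplicate. Incubated 96 h at 37 °C, 6% CO₂. CPRG added at 500 µM final for a further 24 h. Read at 570/630 nm, blanked on uninfected wells. IC50 from three independent experiments.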

IC50 (Leishmania donovani) | SMILES | IC50 (K562) | Ratio IC50 [1] | IC50 (Plasmodium falciparum) | IC50 (HepG2) | selectivity ratio [2] | IC50 (Toxoplasma gondii)
– | ClC(Cl)(Cl)c1nc(NCc2ccccc2)c2ccccc2n1 | > 50 µM | 1.9 | 6.9 µM | 13 µM | > 7.2 | –
– | COc1ccccc1Nc1nc(C(Cl)(Cl)Cl)nc2ccccc12 | 60 µM | 10 | 6 µM | 60 µM | 10 | –
– | FC(F)(F)c1cc(Nc2nc(C(Cl)(Cl)Cl)nc3ccccc23)cc(C(F)(F)F)c1 | 10 µM | 1 | 3 µM | 3 µM | 3.3 | –
– | CCN(CC)CCCC(C)Nc1ccnc2cc(Cl)ccc12 (centres undefined) [CHLOROQUINE] | 32 µM | – | – | – | – | –
– | ClC(Cl)(Cl)c1nc(NC2CCCCCC2)c2ccccc2n1 | > 50 µM | 3.7 | 5.1 µM | 19 µM | > 9.8 | –
– | CN1CCN(c2nc(C(Cl)(Cl)Cl)nc3ccccc23)CC1 | 65 µM | 13.4 | 5.6 µM | 75 µM | 11.6 | –
– | FC(F)(F)Oc1ccc(Nc2nc(C(Cl)(Cl)Cl)nc3ccccc23)cc1 | 6 µM | 2.1 | 2.9 µM | 6 µM | 2.1 | –
– | Clc1cc(Cl)cc(Nc2nc(C(Cl)(Cl)Cl)nc3ccccc23)c1 | 9 µM | 2.5 | 4 µM | 10 µM | 2.2 | –
– | Clc1ccc(Nc2nc(C(Cl)(Cl)Cl)nc3ccccc23)cc1 | 14 µM | 3 | 3 µM | 9 µM | 4.7 | –
– | Clc1cccc(Cl)c1Nc1nc(C(Cl)(Cl)Cl)nc2ccccc12 | 10 µM | 1.1 | 21.9 µM | 23 µM | 0.5 | –
– | Clc1ccc(Cl)c(Nc2nc(C(Cl)(Cl)Cl)nc3ccccc23)c1 | > 8 µM | 17.6 | 1.7 µM | 30 µM | > 4.7 | –
– | CCCCNc1nc(C(Cl)(Cl)Cl)nc2ccccc12 | > 50 µM | 1.1 | 14.3 µM | 16 µM | > 3.5 | –
– | ClC(Cl)(Cl)c1nc(N2CCOCC2)c2ccccc2n1 | > 125 µM | >2 | 14.9 µM | 63 µM | > 8.4 | –
– | Clc1cccc(Nc2nc(C(Cl)(Cl)Cl)nc3ccccc23)c1Cl | > 60 µM | 7.1 | 14 µM | > 100 µM | > 4.3 | –
– | COc1ccc(Nc2nc(C(Cl)(Cl)Cl)nc3ccccc23)cc1 | 8 µM | 1.2 | 6 µM | 7 µM | 1.3 | –
– | Fc1ccc(Nc2nc(C(Cl)(Cl)Cl)nc3ccccc23)cc1 | > 125 µM | >9.3 | 5.4 µM | > 50 µM | > 23.1 | –
– | ClC(Cl)(Cl)c1nc(Nc2ccc(Br)cc2)c2ccccc2n1 | 15 µM | 5.7 | 1.5 µM | 10 µM | 10 | –
– | FC(F)(F)c1ccccc1Nc1nc(C(Cl)(Cl)Cl)nc2ccccc12 | 30 µM | 1.4 | 7.4 µM | 10 µM | 4.1 | –
– | Clc1ccccc1Nc1nc(C(Cl)(Cl)Cl)nc2ccccc12 | > 50 µM | 5.5 | 4.6 µM | 25 µM | > 10.9 | –
– | Clc1ccc(Nc2nc(C(Cl)(Cl)Cl)nc3ccccc23)cc1Cl | 9 µM | 1.6 | 5 µM | 8 µM | 1.8 | –

IC50 (Leishmania donovani) | SMILES | IC50 (K562) | Ratio IC50 [1] | IC50 (Plasmodium falciparum) | IC50 (HepG2) | selectivity ratio [2] | IC50 (Toxoplasma gondii)
– | Cc1ccc(Nc2nc(C(Cl)(Cl)Cl)nc3ccccc23)cc1 | 6 µM | 3.3 | 2.4 µM | 8 µM | 2.5 | –
– | C[C@H]1c2cccc(O)c2C(=O)C2=C(O)[C@]3(O)C(=O)C(C(N)=O)=C(O)[C@@H](N(C)C)[C@@H]3[C@@H](O)[C@@H]21.O [DOXYCYCLINE] | 15 µM | 3.1 | 6.5 µM | 20 µM | 2.3 | –
– | FC(F)(F)c1ccc(Nc2nc(C(Cl)(Cl)Cl)nc3ccccc23)cc1 | 4 µM | 3.8 | 1.6 µM | 6 µM | 2.5 | –
– | Cc1nc(Nc2cccc(Cl)c2)c2ccccc2n1 | 27 µM | 0.7 | 55 µM | 40 µM | 0.5 | –
– | Fc1ccccc1Nc1nc(C(Cl)(Cl)Cl)nc2ccccc12 | 30 µM | 1.1 | 9 µM | 10 µM | 3.3 | –
0.08 µM | C[C@@H]1[C@H](O)[C@@H](C)/C=C/C=C/C=C/C=C/C=C/C=C/C=C/[C@H](O[C@@H]2O[C@H](C)[C@@H](O)[C@H](N)[C@@H]2O)C[C@@H]2O[C@](O)(C[C@@H](O)C[C@@H](O)[C@H](O)CC[C@@H](O)C[C@@H](O)CC(=O)O[C@H]1C)C[C@H](O)[C@H]2C(=O)O [AMPHOTERICIN B] | 17 µM | – | – | 10 µM | – | –
– | Fc1cccc(Nc2nc(C(Cl)(Cl)Cl)nc3ccccc23)c1 | 15 µM | 1 | 4 µM | 16 µM | 3.8 | –
– | ClC(Cl)(Cl)c1nc(Nc2ccccc2)c2ccccc2n1 | > 50 µM | >4.5 | 11 µM | > 50 µM | > 4.5 | –
– | ClC(Cl)(Cl)c1nc(Nc2cccc3ccccc23)c2ccccc2n1 | 5 µM | 2.5 | 6 µM | 15 µM | 0.8 | –
– | CCc1nc(N)nc(N)c1-c1ccc(Cl)cc1 [PYRIMETHAMINE] | 5 µM | – | – | 30 µM | – | 2 µM
– | Cc1ccccc1Nc1nc(C(Cl)(Cl)Cl)nc2ccccc12 | 11 µM | 3.4 | 7 µM | 24 µM | 1.6 | –
– | Cc1cccc(Nc2nc(C(Cl)(Cl)Cl)nc3ccccc23)c1 | 9 µM | 5.2 | 2.3 µM | 12 µM | 3.9 | –
– | O=[N+]([O-])c1ccc(Nc2nc(C(Cl)(Cl)Cl)nc3ccccc23)cc1 | 5 µM | 2.1 | 2.8 µM | 6 µM | 1.8 | –
– | COc1cccc2c1C(=O)c1c(O)c3c(c(O)c1C2=O)C[C@@](O)(C(=O)CO)C[C@@H]3O[C@H]1C[C@H](N)[C@H](O)[C@H](C)O1 [DOXORUBICIN] | 0.06 µM | – | – | 0.2 µM | – | –
– | COc1cccc(Nc2nc(C(Cl)(Cl)Cl)nc3ccccc23)c1 | 9 µM | 0.1 | 4 µM | 0.5 µM | 2.3 | –
– | O=[N+]([O-])c1cccc(Nc2nc(C(Cl)(Cl)Cl)nc3ccccc23)c1 | 5 µM | 3.3 | 3 µM | 10 µM | 1.7 | –
– | ClC(Cl)(Cl)c1nc(Nc2ccccc2Br)c2ccccc2n1 | > 30 µM | >16.7 | 3 µM | > 50 µM | > 10 | –
– | O=[N+]([O-])c1ccccc1Nc1nc(C(Cl)(Cl)Cl)nc2ccccc12 | > 60 µM | >33.3 | 3 µM | > 100 µM | > 20 | –
– | ClC(Cl)(Cl)c1nc(N2CCCC2)c2ccccc2n1 | > 125 µM | >6 | 41.5 µM | > 250 µM | > 3 | –
– | Cc1nc(Nc2cccc(C(F)(F)F)c2)c2ccccc2n1 | 10 µM | 0.5 | 42.5 µM | 20 µM | 0.2 | –
